Reference: ChEMBL document CHEMBL1123566, “Synthesis and cardiac electrophysiological activity of 2- and 3-[(substituted phenyl)alkyl]quinuclidines. Structure-activity relationships” (1987)
Several values for one entry are separate records, joined by “and”; a condition that tells them apart may be missing. Equal values may be shown once.

Tests used:
Canis familiaris [1] = organism: Canis familiaris; test: In vitro electrophysiological evaluation in canine cardiac ventricular muscle reported as maximum % change for functional refractory period (FRP) at 0.1-100 uM concentration range; concentration at which it occurred is 100 uM; parameters: species or system Canis lupus familiaris, Muscle tissue
In short: (§1)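 Canine right ventricle and papillary muscle strips in oxygenated Tyrode's solution, fitted with stimulating and recording electrodes. The extra-stimulus conduction-interval method was adapted for in vitro use. FRP and CT were read from a conduction-interval curve before and after various compound concentrations, and expressed as percent change from control. Compounds were taken from 10 mM deionized-water stock into Tyrode's. Each strip was used once as its own control.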

Canis familiaris [2] = organism: Canis familiaris; test: In vitro electrophysiological evaluation in canine cardiac ventricular muscle reported as maximum % change for functional refractory period (FRP) at 0.1-100 uM concentration range; concentration at which it occurred is 1 uM; parameters: species or system Canis lupus familiaris, Muscle tissue; in short: as §1
Canis familiaris [3] = organism: Canis familiaris; test: In vitro electrophysiological evaluation in canine cardiac ventricular muscle reported as maximum % change for functional refractory period (FRP) at 0.1-100 uM concentration range; concentration at which it occurred is 10 uM; parameters: species or system Canis lupus familiaris, Muscle tissue; in short: as §1
Canis familiaris [4] = organism: Canis familiaris; test: In vitro electrophysiological evaluation in canine cardiac ventricular muscle reported as % change for the functional refractory period (FRP) at 10 uM at concentration range of 0.1-100 uM; parameters: species or system Canis lupus familiaris, Muscle tissue; in short: as §1
Canis familiaris [5] = organism: Canis familiaris; test: In vitro electrophysiological evaluation in canine cardiac ventricular muscle reported as % change for conduction time(CT) at 10 uM at 0.1-100 uM concentration range; Minimal (<10% decrease or increase in CT).; type: functional, Canis lupus familiaris, Muscle tissue
Canis familiaris [6] = organism: Canis familiaris; test: In vitro electrophysiological evaluation in canine cardiac ventricular muscle reported as maximum % change for conduction time(CT) at 0.1-100 uM concentration range; Minimal (<10% decrease or increase in CT).; type: functional, Canis lupus familiaris, Muscle tissue; in short: as §1
Canis familiaris [7] = organism: Canis familiaris; test: In vitro electrophysiological evaluation in canine cardiac Purkinje fibres reported as percent change Vmax at 10 uM at concentration range of 0.1-100 uM; Minimal (<10% decrease or increase in V max).; type: functional, organism-based; details: Canis lupus familiaris, Purkinje fiber
In short: (§2)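 Canine cardiac Purkinje fibres, intracellular microelectrode recording, paced at a basic cycle length of 1 s. APD95 and Vmax read simultaneously. Compound: 10 mM stock in deionized water, diluted into Tyrode's solution, tested over the stated concentration range. Each fibre used once as its own control. Result is % change from control, given at 10 µM or as the maximum with its concentration. M = <10% decrease or an increase in Vmax.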

Canis familiaris [8] = organism: Canis familiaris; test: In vitro electrophysiological evaluation in canine cardiac Purkinje fibres reported as percent change Vmax at 10 uM at concentration range of 1-100 uM; Minimal (<10% decrease or increase in V max).; type: functional; details: Canis lupus familiaris, Purkinje fiber; in short: as §2
Canis familiaris [9] = organism: Canis familiaris; test: (§3) In vitro electrophysiological evaluation in canine cardiac occurred is 100 uM; type: functional; details: Canis lupus familiaris; Heart
Canis familiaris [10] = organism: Canis familiaris; test: In vitro electrophysiological evaluation in canine cardiac ventricular muscle reported as maximum % change for conduction time(CT) at 0.1-100 uM concentration range; concentration at which it occurred is 100 uM; type: functional, Canis lupus familiaris, Muscle tissue; in short: as §1
Canis familiaris [11] = organism: Canis familiaris; test: as §3; type: functional; details: Canis lupus familiaris; Heart; remark: listed apart in the source
Canis familiaris [12] = organism: Canis familiaris; test: (§4) In vitro electrophysiological activity in canine cardiac occurred is 100 uM; type: functional, Canis lupus familiaris, Heart
Canis familiaris [13] = organism: Canis familiaris; test: In vitro electrophysiological evaluation in canine cardiac Purkinje fibres reported as % change for action potential duration at 10 uM at 1-100 uM concentration range; type: functional, Canis lupus familiaris, Purkinje fiber; in short: as §2
Canis familiaris [14] = organism: Canis familiaris; test: In vitro electrophysiological evaluation in canine cardiac Purkinje fibres reported as % change for action potential duration at a concentration of 10 uM; type: functional, Canis lupus familiaris, Purkinje fiber; in short: as §2
Canis familiaris [15] = organism: Canis familiaris; test: as §4; type: functional, Canis lupus familiaris, Heart; remark: listed apart in the source
Canis familiaris [16] = organism: Canis familiaris; test: In vitro electrophysiological evaluation in canine cardiac ventricular muscle reported as % change for conduction time(CT) at 0.1-100 uM concentration range; Minimal (<10% decrease or increase inCT).; type: functional, Canis lupus familiaris, Muscle tissue
In short: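 Canine right ventricular/papillary muscle strips in oxygenated Tyrode's, extracellular extra-stimulus conduction-interval method. FRP and CT are read from conduction-interval curves before and during rising concentrations. Compound is a 10 mM aqueous stock diluted into Tyrode's. Each strip is used once as its own control. Readouts are percent change from control at 10 μM, plus the maximum change with its concentration.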

Canis familiaris [17] = organism: Canis familiaris; test: In vitro electrophysiological evaluation in canine cardiac ventricular muscle reported as maximum % change for conduction time(CT) at 0.1-100 uM concentration range; Minimal (<10% decrease or increase inCT).; type: functional, Canis lupus familiaris, Muscle tissue
Canis familiaris [18] = organism: Canis familiaris; test: In vitro electrophysiological evaluation in canine cardiac Purkinje fibres reported as percent change Vmax at 10 uM at concentration range of 1-100 uM; Minimal (<10% decrease or increase in Vmax).; type: functional, organism-based; details: Canis lupus familiaris, Purkinje fiber
In short: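 Canine cardiac Purkinje fibers, intracellular recording, paced at a basic cycle length of 1 s. APD95 and Vmax are recorded together across cumulative concentrations. Compound is a 10 mM aqueous stock diluted into Tyrode's solution. Each fiber is used once as its own control. Readouts are percent change from control at 10 μM, and the maximum change with the concentration where it occurred.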

Canis familiaris [19] = organism: Canis familiaris; test: In vitro electrophysiological evaluation in canine cardiac occurred is 100 uM.; type: functional; details: Canis lupus familiaris; Heart
Canis familiaris [20] = organism: Canis familiaris; test: In vitro electrophysiological activity in canine cardiac occurred is 100 uM.; type: functional, Canis lupus familiaris, Heart
Canis familiaris [21] = organism: Canis familiaris; test: In vitro electrophysiological activity in canine cardiac occurred is 1 uM.; type: functional, Canis lupus familiaris, Heart

Cl.O=C(CCC1C(=O)C2CCN1CC2)c1ccc(Cl)c([N+](=O)[O-])c1 (stereo not drawn)
FRP (Canis familiaris [1]): 44% | FRP (Canis familiaris [2]): 14% | FRP (Canis familiaris [3]): 21% | FRP (Canis familiaris [4]): 21% and 14% and 26% | CT (Canis familiaris [5]): <10% | CT (Canis familiaris [6]): <10% | Vmax (Canis familiaris [7]): < 10% | Vmax (Canis familiaris [8]): < 10% | Vmax (Canis familiaris [9]): -37% and -42% | CT (Canis familiaris [10]): 14% and 21% | Vmax (Canis familiaris [11]): -13% | APD95 (Canis familiaris [12]): 11% | APD95 (Canis familiaris [13]): 1% | APD95 (Canis familiaris [14]): 4% and 3% | APD95 (Canis familiaris [15]): 4% and -11%

CCN(CC)CCNC(=O)c1ccc(N)cc1.Cl [PROCAINAMIDE HYDROCHLORIDE]
CT (Canis familiaris [16]): <10% | CT (Canis familiaris [17]): <10% | Vmax (Canis familiaris [18]): < 10% | Vmax (Canis familiaris [19]): -14% and -10% (2×) | APD95 (Canis familiaris [13]): -1% and 0% | APD95 (Canis familiaris [14]): -4% | APD95 (Canis familiaris [20]): -8% and 3% | APD95 (Canis familiaris [21]): -7%
